The values below come from ChEMBL document CHEMBL4339200, “Structure-based Discovery of Phenyl (3-Phenylpyrrolidin-3-yl)sulfones as Selective, Orally Active RORγt Inverse Agonists” (ACS Med Chem Lett, 2019).

Data set [1] concerns the target T1, Oxysterols receptor LXR-beta (Homo sapiens, UniProt P55055).
T1 sequence (P55055 whole entry): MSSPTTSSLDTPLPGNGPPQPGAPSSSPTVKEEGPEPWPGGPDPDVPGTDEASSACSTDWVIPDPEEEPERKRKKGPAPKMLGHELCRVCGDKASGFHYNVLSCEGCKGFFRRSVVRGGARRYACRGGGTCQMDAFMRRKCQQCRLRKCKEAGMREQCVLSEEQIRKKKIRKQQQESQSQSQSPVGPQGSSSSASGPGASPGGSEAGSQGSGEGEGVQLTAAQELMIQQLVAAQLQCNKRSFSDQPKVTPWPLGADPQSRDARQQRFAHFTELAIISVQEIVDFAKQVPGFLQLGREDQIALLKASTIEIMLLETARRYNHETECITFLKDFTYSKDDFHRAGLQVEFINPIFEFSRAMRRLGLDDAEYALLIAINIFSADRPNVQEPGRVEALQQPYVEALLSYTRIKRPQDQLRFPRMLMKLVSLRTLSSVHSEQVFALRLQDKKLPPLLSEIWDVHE
As to the kind of experiment: Agonist activity at LXRbeta (unknown origin) expressed in African green monkey CV1 cells. The data set is classed as cell-based.

The target in data set [2] is T2, Oxysterols receptor LXR-alpha (Homo sapiens, UniProt Q13133).
T2 sequence (Q13133 whole entry): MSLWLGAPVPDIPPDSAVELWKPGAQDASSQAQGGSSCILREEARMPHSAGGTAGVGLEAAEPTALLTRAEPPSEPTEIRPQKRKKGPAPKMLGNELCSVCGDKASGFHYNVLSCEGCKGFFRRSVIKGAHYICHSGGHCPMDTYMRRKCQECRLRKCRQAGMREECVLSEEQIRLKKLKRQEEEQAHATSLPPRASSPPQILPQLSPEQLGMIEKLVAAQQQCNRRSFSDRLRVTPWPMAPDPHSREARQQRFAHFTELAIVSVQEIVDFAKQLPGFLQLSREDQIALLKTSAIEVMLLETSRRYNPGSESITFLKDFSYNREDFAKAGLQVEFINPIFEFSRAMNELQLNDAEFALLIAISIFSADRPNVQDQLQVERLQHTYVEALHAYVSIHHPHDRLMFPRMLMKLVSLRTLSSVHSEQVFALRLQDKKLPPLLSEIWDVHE
The data set can be described thus: Agonist activity at LXRalpha (unknown origin) expressed in African green monkey CV1 cells. The data set is classed as cell-based.

Data set [3] has as its target T3, Nuclear receptor subfamily 1 group I member 2 (Homo sapiens, UniProt O75469).
T3 sequence (O75469 whole entry): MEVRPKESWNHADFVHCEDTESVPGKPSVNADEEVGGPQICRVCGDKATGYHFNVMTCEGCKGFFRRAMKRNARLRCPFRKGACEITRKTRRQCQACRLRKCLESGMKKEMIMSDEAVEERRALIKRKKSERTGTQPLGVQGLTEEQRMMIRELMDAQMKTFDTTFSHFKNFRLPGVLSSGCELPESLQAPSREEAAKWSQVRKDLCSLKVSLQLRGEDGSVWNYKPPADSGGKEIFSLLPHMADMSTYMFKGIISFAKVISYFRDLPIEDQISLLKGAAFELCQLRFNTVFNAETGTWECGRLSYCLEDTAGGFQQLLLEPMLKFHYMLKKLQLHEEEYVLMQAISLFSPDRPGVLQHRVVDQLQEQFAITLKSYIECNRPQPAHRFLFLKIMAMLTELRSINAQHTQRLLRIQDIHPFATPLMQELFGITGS
As to the kind of experiment: Transactivation of PXR in human HepG2 cells. The data set is classed as ADME, cell-based.

A further data set deals with T4, PXR (NR1I2) (Homo sapiens, UniProt O75469).
T4 sequence (O75469 whole entry): T3 sequence (O75469 whole entry)
The data set can be described thus: Transactivation of PXR in human HepG2 cells relative to rifampicin. The data set is classed as ADME, cell-based. As to conditions: read-out: %max.

Data set [4] in a line: Stability in mouse liver microsomes assessed as parent compound remaining after 10 mins. The data set is classed as ADME, Microsome. As to conditions: read-out: Stability. An outline of the steps: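 Rough stability screen: compound incubated with mouse liver microsomes for 10 min, reported as percentage of parent remaining.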
Background: Microsomes from liver hold many membrane-bound enzymes, among them those of drug oxidation.

A short description of data set [5]: Protein binding in mouse plasma assessed as unbound fraction. The data set is classed as ADME, cell-free.
Data set [6] can be described thus: Protein binding in human plasma assessed as unbound fraction. The data set is classed as ADME, cell-free.

The EC50 is the concentration giving half of the maximal effect. Take `CC(=O)N1CCN(C(=O)N2CC[C@@](c3ccc(C(O)(C(F)(F)F)C(F)(F)F)cc3)(S(=O)(=O)c3ccc(F)cc3)C2)CC1`: the EC50 in data set [1] and in data set [2] was over 7.5 µM each time.
In data set [3], `NC(c1ccc(C2(S(=O)(=O)c3ccc(F)cc3)CCCC2)cc1)(C(F)(F)F)C(F)(F)F` yielded an EC50 of 0.275 µM. Also, on PXR (NR1I2), the Emax came to 120%.
With `CCc1cc(S(=O)(=O)[C@@]2(c3ccc(C(F)(C(F)(F)F)C(F)(F)F)cc3)CCN(C(=O)[C@H]3CC[C@H](C(=O)O)CC3)C2)ccc1F`, the EC50 in data set [3] is over 50 µM; in data set [1] it was over 7.5 µM; in data set [2] it was over 7.5 µM. Further, the remaining at 10 min in data set [4] is 73%. Besides, on PXR (NR1I2), the Emax was determined as 9%.
The molecule `O=S(=O)(c1ccc(F)cc1)C1(c2ccc(C(Cl)(C(F)(F)F)C(F)(F)F)cc2)CCCC1` yielded an EC50 in data set [3] of 0.229 µM. Besides, the Emax on PXR (NR1I2) amounted to 110%.
Regarding `O=C(O)[C@H]1CC[C@H](C(=O)N2CC[C@](c3ccc(C(F)(C(F)(F)F)C(F)(F)F)cc3)(S(=O)(=O)c3ccc(F)c(C4CC4)c3)C2)CC1`, the figures for the EC50 in data set [3], in data set [1] and in data set [2] were over 50 µM, over 7.5 µM and over 7.5 µM, respectively. Moreover, in data set [4], the remaining at 10 min was 74%. For the same molecule, on PXR (NR1I2), the Emax came to 9%.
For `CC(=O)N1CCN(C(=O)N2CC[C@](c3ccc(C(F)(C(F)(F)F)C(F)(F)F)cc3)(S(=O)(=O)c3ccc(F)cc3)C2)CC1`, the EC50 in data set [1] and in data set [2] was over 7.5 µM each time. Moreover, the remaining at 10 min in data set [4] worked out at 68%. Further, the Emax on PXR (NR1I2) is 10%.
Molecule `O=S(=O)(c1ccc(F)cc1)C1(c2ccc(C(O)(C(F)(F)F)C(F)(F)F)cc2)CCCC1` returned an EC50 in data set [3] of 0.01 µM. For the same molecule, the Emax on PXR (NR1I2) came out at 110%.
For `CCC(O)(c1ccc(C2(S(=O)(=O)c3ccc(F)cc3)CCCC2)cc1)C(F)(F)F` (racemic) the same measures were 0.048 µM and 110%.
On to `O=C(O)[C@H]1CC[C@H](C(=O)N2CC[C@](c3ccc(C(F)(C(F)(F)F)C(F)(F)F)cc3)(S(=O)(=O)c3ccccc3)C2)CC1`, for which the figures for the EC50 in data set [3], in data set [1] and in data set [2] were over 50 µM, over 7.5 µM and over 7.5 µM, respectively. For the same molecule, in data set [4], the remaining at 10 min is 96%. At PXR (NR1I2), the Emax was 10%.
`CS(=O)(=O)N1CCC(C(=O)N2CC[C@](c3ccc(C(O)(C(F)(F)F)C(F)(F)F)cc3)(S(=O)(=O)c3ccc(F)cc3)C2)CC1`: the EC50 in data set [3] is over 2.47 µM; in data set [1], over 7.5 µM; in data set [2], over 7.5 µM. In addition, the Emax at PXR (NR1I2) is 89%.
A word on the fraction unbound: it is the share of the substance not bound to proteins or other matrix. `Cc1cc(S(=O)(=O)[C@@]2(c3ccc(C(F)(C(F)(F)F)C(F)(F)F)cc3)CCN(C(=O)[C@H]3CC[C@H](C(=O)O)CC3)C2)ccc1F`: the figures for the EC50 in data set [3], in data set [1] and in data set [2] were over 22.8 µM, over 7.5 µM and over 7.5 µM, respectively. The fraction unbound in data set [5] came out at 0.029; in data set [6], 0.017. Further, the remaining at 10 min in data set [4] came out at 84%. On PXR (NR1I2), the Emax came to 40%.
Regarding `O=C(O)C1CCN(C(=O)N2CC[C@](c3ccc(C(F)(C(F)(F)F)C(F)(F)F)cc3)(S(=O)(=O)c3ccc(F)cc3)C2)CC1`, the EC50 in data set [3] was over 46.1 µM; in data set [1], over 7.5 µM; in data set [2], over 7.5 µM. Besides, the remaining at 10 min in data set [4] is 88%. Also, the Emax on PXR (NR1I2) is 23%.
`CCc1ccc(S(=O)(=O)[C@@]2(c3ccc(C(F)(C(F)(F)F)C(F)(F)F)cc3)CCN(C(=O)[C@H]3CC[C@H](C(=O)O)CC3)C2)cc1`: the EC50 in data set [3] was over 50 µM; in data set [1] it was over 7.5 µM; in data set [2], over 7.5 µM. In addition, the remaining at 10 min in data set [4] stood at 100%. The Emax at PXR (NR1I2) was 3%.
In the case of `COc1ccc(S(=O)(=O)[C@@]2(c3ccc(C(F)(C(F)(F)F)C(F)(F)F)cc3)CCN(C(=O)[C@H]3CC[C@H](C(=O)O)CC3)C2)cc1`, the EC50 is over 50 µM in data set [3], over 7.5 µM in data set [1] and over 7.5 µM in data set [2]. The remaining at 10 min in data set [4] was determined as 98%. Moreover, at PXR (NR1I2), the Emax was determined as 12%.
Take `O=C(O)[C@H]1CC[C@@H](C(=O)N2CC[C@](c3ccc(C(F)(C(F)(F)F)C(F)(F)F)cc3)(S(=O)(=O)c3ccc(F)cc3)C2)CC1`: the EC50 in data set [1] and in data set [2] was over 7.5 µM in each case.
For the molecule `O=S(=O)(c1ccc(F)cc1)C1(c2ccc(C(F)(C(F)(F)F)C(F)(F)F)cc2)CCCC1`, the EC50 in data set [3] was determined as 1.01 µM. At PXR (NR1I2), the Emax was 130%.
On to `CC(=O)N1CCC(C(=O)N2CC[C@](c3ccc(C(F)(C(F)(F)F)C(F)(F)F)cc3)(S(=O)(=O)c3ccc(F)cc3)C2)CC1`, for which the EC50 in data set [1] and in data set [2] was over 7.5 µM throughout. At PXR (NR1I2), the Emax was found to be 7%.
As to `CC(=O)N1CCN(C(=O)N2CC[C@](c3ccc(C(O)(C(F)(F)F)C(F)(F)F)cc3)(S(=O)(=O)c3ccc(F)cc3)C2)CC1`, the EC50 in data set [1] and in data set [2] was over 7.5 µM in each case.
Consider `CC(=O)N1CCC(C(=O)N2CC[C@](c3ccc(C(O)(C(F)(F)F)C(F)(F)F)cc3)(S(=O)(=O)c3ccc(F)cc3)C2)CC1`, for which the EC50 in data set [1] and in data set [2] was over 7.5 µM in each case.
Regarding `CC(=O)N1CCC(c2ccc(C(O)(C(F)(F)F)C(F)(F)F)cc2)(S(=O)(=O)c2ccc(F)cc2)C1` (racemic), the EC50 in data set [3] was 0.48 µM; in data set [1], over 7.5 µM; in data set [2], over 7.5 µM. Further, at PXR (NR1I2), the Emax came out at 100%.
Take `O=C(C1CCCC1)N1CCC(c2ccc(C(O)(C(F)(F)F)C(F)(F)F)cc2)(S(=O)(=O)c2ccc(F)cc2)C1` (racemic): the EC50 in data set [3] was 0.794 µM; in data set [1], over 7.5 µM; in data set [2], over 7.5 µM. Further, the Emax on PXR (NR1I2) amounted to 99%.
Consider `CS(=O)(=O)N1CCC(C(=O)N2CC[C@](c3ccc(C(F)(C(F)(F)F)C(F)(F)F)cc3)(S(=O)(=O)c3ccc(F)cc3)C2)CC1`, for which the values for the EC50 in data set [3], in data set [1] and in data set [2] were over 50 µM, over 7.5 µM and over 7.5 µM, respectively. For the same molecule, the remaining at 10 min in data set [4] was determined as 69%. Further, at PXR (NR1I2), the Emax is 2%.
Take `Cc1ccc(S(=O)(=O)[C@@]2(c3ccc(C(F)(C(F)(F)F)C(F)(F)F)cc3)CCN(C(=O)[C@H]3CC[C@H](C(=O)O)CC3)C2)cc1`: the EC50 was 12.6 µM in data set [3], over 7.5 µM in data set [1] and over 7.5 µM in data set [2]. The fraction unbound in data set [5] amounted to 0.026; in data set [6], 0.013. Further, in data set [4], the remaining at 10 min stood at 85%. Further, the Emax on PXR (NR1I2) was determined as 29%.
With `O=C(O)[C@H]1CC[C@H](C(=O)N2CC[C@](c3ccc(C(F)(C(F)(F)F)C(F)(F)F)cc3)(S(=O)(=O)c3ccc(Cl)cc3)C2)CC1`, the EC50 in data set [3] is 6.44 µM; in data set [1] it was over 7.5 µM; in data set [2] it was over 7.5 µM. For the same molecule, the remaining at 10 min in data set [4] is 100%. Also, at PXR (NR1I2), the Emax was determined as 22%.
On to `O=S(=O)(c1ccc(F)cc1)[C@]1(c2ccc(C(O)(C(F)(F)F)C(F)(F)F)cc2)CCNC1`, for which the EC50 in data set [3] is 0.52 µM; in data set [1], over 7.5 µM; in data set [2] it was over 7.5 µM. Besides, the Emax at PXR (NR1I2) was 110%.
With `CC(c1ccc(C2(S(=O)(=O)c3ccc(F)cc3)CCCC2)cc1)(C(F)(F)F)C(F)(F)F`, in data set [3], the EC50 stood at 0.752 µM. The Emax on PXR (NR1I2) was 140%.
Regarding `CCNC(=O)N1CCC(c2ccc(C(O)(C(F)(F)F)C(F)(F)F)cc2)(S(=O)(=O)c2ccc(F)cc2)C1` (racemic), the EC50 in data set [1] and in data set [2] was over 7.5 µM each time.
In turn, `CC(O)(c1ccc(C2(S(=O)(=O)c3ccc(F)cc3)CCCC2)cc1)C(F)(F)F` (racemic) yielded an EC50 in data set [3] of 0.239 µM. Further, at PXR (NR1I2), the Emax came to 110%.
